Screens from PubChem BioAssay.
ARNT TACC3 PPI = disrupts binding between human ARNT and TACC3; Q9Y6A5; AlphaScreen His-ARNT PAS-B/GST-TACC3 binding, luminescence; TACC3 fragment carries E629A point mutation; inhibition, % at 9.99 µM; 390,000 tested, 0.66% active; AID 623870;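 active means mean inhibition of replicates at least 50% and at least half of replicates each reaching 50%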
AI-2 QS modul = modulators of Vibrio harveyi AI-2 quorum sensing system. Vibrio harveyi JMH597 AI-2 luminescence/OD600 ratio, 9 h; stronger effect = lower value; strain lacks LuxN and CqsS sensors; 0 = neutral-control median. activity change, % at 7.5 µM. 300,000 tested, 0.4% active; in the data active means activity change below about -75%, passing the limit was not always enough;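 further: luminescence divided by OD600 gain over 9 h not by final OD600 alone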
Rce1 inhib = blocks yeast Ras-converting enzyme; 290,000 tested, 0.27% active; AID 2563; Q03530; yeast membranes, quenched prenylated peptide cleavage fluorescence; calls only;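 active means fall in fluorescence gain of 50% or more versus controls, with final raw signal at or below 3038400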
Target sequence (Q03530 whole entry, looked up): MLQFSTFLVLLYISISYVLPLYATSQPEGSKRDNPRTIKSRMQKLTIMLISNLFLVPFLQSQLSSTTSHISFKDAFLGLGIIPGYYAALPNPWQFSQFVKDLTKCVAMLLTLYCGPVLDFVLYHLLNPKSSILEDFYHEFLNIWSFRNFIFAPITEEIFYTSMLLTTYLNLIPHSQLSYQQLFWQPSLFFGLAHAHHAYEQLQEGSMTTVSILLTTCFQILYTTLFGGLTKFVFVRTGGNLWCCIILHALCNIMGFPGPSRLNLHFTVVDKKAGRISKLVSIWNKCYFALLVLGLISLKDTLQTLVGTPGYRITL
CAL PDZ FP-1 = blocks peptide binding to the human CAL PDZ domain; 300,000 tested, 0.92% active; inhibition, % at 24.9 µM; purified CAL PDZ, TMR-peptide fluorescence polarization, 1 h; Q9HD26;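 active means mean inhibition of at least 30% with at least half of replicates also reaching 30%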
CAL PDZ FP-2 = inhibitors of human CAL PDZ peptide binding; purified CAL PDZ, TMR-peptide fluorescence polarization, 1 h; AID 504414; Q9HD26; 330,000 tested, 0.02% active; inhibition, % at 20 µM;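 active means highest replicate inhibition of at least 40%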
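material = purified tagged CAL PDZ domain construct (CerCALP) | buffer or medium = sodium phosphate/NaCl buffer pH 7.4 with TCEP, IgG, Thesit | reagent = TMR-labelled reporter peptide T*-PRC34 bound in PDZ groove | incubation = 1 h room-temperature incubation prior to read | measured by = fluorescence polarization (mP) | evaluation = percent inhibition from loss of millipolarization | control set = unlabelled peptide and DMSO controls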
ARNT Alpha ctr-1 = AlphaScreen artifact in ARNT/TACC3 counter-screen | shares compounds with ARNT TACC3 PPI | His-ARNT PASB-GST AlphaScreen artifact counter-screen, luminescence | AC50, µM (doses to about 68 µM) | 1,200 tested, 50% active | AID 651705;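 active means every separate test run was called active for a drop in luminescence, with AC50 within twice the top valid dose, actives reach about 71 µM in these data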
ARNT Alpha ctr-2 = AlphaScreen artifact flagged for ARNT-TACC3 inhibitors. shares compounds with ARNT TACC3 PPI. Dual-tagged His-ARNT PASB-GST AlphaScreen artifact counter-screen. AC50, µM. 45 tested, 70% active;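 active means luminescence drop, with half-maximal potency fitted within twice the sample's top valid dose, cut at about 70 µM in these data; inactive means the rest, including signal moving the wrong way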
A number is an active result. In the library only some 1.7% were active in any assay of this set; here they are far more common.

COc1cc2ccccc2cc1C(=O)N(CCN(C)C)c1nc2c(OC)ccc(OC)c2s1 was read as ARNT TACC3 PPI inactive, AI-2 QS modul inactive, Rce1 inhib inactive, CAL PDZ FP-1 inactive and CAL PDZ FP-2 inactive.
c1ccc(-c2nccc(-c3ccco3)n2)nc1 was read as ARNT TACC3 PPI 59, AI-2 QS modul inactive, Rce1 inhib inactive, CAL PDZ FP-1 inactive, CAL PDZ FP-2 inactive and ARNT Alpha ctr-1 57µM.
C[C@@H]1CN([C@@H](C)CO)C(=O)Cc2cc(NC(=O)C3CCCCC3)ccc2O[C@@H]1CN(C)S(=O)(=O)c1ccc(Cl)cc1 was read as ARNT TACC3 PPI inactive.
For CCc1ccc(CN(C)C(=O)C2CCC(=O)N(CCCN3CCCC3=O)C2)cc1 (centres undefined) the results were ARNT TACC3 PPI inactive, AI-2 QS modul inactive, Rce1 inhib inactive, CAL PDZ FP-1 inactive and CAL PDZ FP-2 inactive.
`O=C(Nc1nnc(C2=COCCO2)o1)c1ccc(S(=O)(=O)N2CCCCC2)cc1` gave ARNT TACC3 PPI inactive, AI-2 QS modul inactive, Rce1 inhib inactive, CAL PDZ FP-1 inactive, CAL PDZ FP-2 inactive and ARNT Alpha ctr-2 inactive.
`CNc1oc(-c2ccccc2)nc1C#N` gave ARNT TACC3 PPI inactive, AI-2 QS modul inactive, Rce1 inhib inconclusive, CAL PDZ FP-1 inactive and CAL PDZ FP-2 inactive.
Screening COc1ccc(-c2ccc3c(c2)[C@@H]2[C@@H](CCN2C(=O)c2ccc(F)cc2)[C@H](CO)N3C)cc1 returned ARNT TACC3 PPI inactive.
For COc1ccc(-c2nnc(SCC(=O)NC3CC3)o2)cc1 the results were ARNT TACC3 PPI active, CAL PDZ FP-1 inactive, CAL PDZ FP-2 inactive and ARNT Alpha ctr-1 inactive.
Cc1[nH][nH]c(=O)c1C(c1ccc(-c2ccc(F)cc2)o1)c1c(C)[nH][nH]c1=O was read as ARNT TACC3 PPI 48.3, AI-2 QS modul inactive, Rce1 inhib inactive, CAL PDZ FP-1 inactive, CAL PDZ FP-2 inactive and ARNT Alpha ctr-1 inactive.
`COC(=O)c1[nH]c2ccc(C)cc2c1NC(=O)c1ccccc1[N+](=O)[O-]` gave ARNT TACC3 PPI 54, AI-2 QS modul inactive, Rce1 inhib inactive, CAL PDZ FP-1 inactive, CAL PDZ FP-2 inactive and ARNT Alpha ctr-1 inactive.
`C[C@H]1CCCCO[C@H](CN(C)C(=O)C2CCCCC2)[C@@H](C)CN([C@@H](C)CO)C(=O)c2cc(NC(=O)CCC(F)(F)F)ccc2O1` gave ARNT TACC3 PPI inactive.
COCCCN=Cc1c(-c2ccccc2)[nH]n(-c2nc3ccccc3s2)c1=O was read as ARNT TACC3 PPI 58, AI-2 QS modul inactive, Rce1 inhib inactive, CAL PDZ FP-1 inactive, CAL PDZ FP-2 inactive and ARNT Alpha ctr-1 inactive.
CCOc1cc(/C=N/NC(=O)c2cccnc2)ccc1O was read as ARNT TACC3 PPI inactive, AI-2 QS modul inactive, Rce1 inhib inactive, CAL PDZ FP-1 inactive and CAL PDZ FP-2 inactive.
CO[C@H]1CN(C)C(=O)c2cc(NC(=O)NC3CCCCC3)ccc2OC[C@H](C)N(CC2CC2)C[C@@H]1C was read as ARNT TACC3 PPI 57.0 and ARNT Alpha ctr-1 inactive.
For Fc1ccc(-c2ccc(CNCc3ccccn3)o2)cc1 the results were ARNT TACC3 PPI 61, AI-2 QS modul inactive, Rce1 inhib inactive, CAL PDZ FP-1 inactive, CAL PDZ FP-2 inactive and ARNT Alpha ctr-1 inactive.
`O=C(CSc1nnc(NC(=O)c2cccc(F)c2)s1)NC1CCCC1` gave ARNT TACC3 PPI inactive, AI-2 QS modul inactive, Rce1 inhib inactive and CAL PDZ FP-2 inactive.
`O=C(c1cc2cc(Cl)ccc2[nH]1)N1CCN(c2ccccc2F)CC1` gave ARNT TACC3 PPI inactive, AI-2 QS modul inactive, Rce1 inhib inactive, CAL PDZ FP-1 inactive and CAL PDZ FP-2 inactive.
`Cc1cc(C)n2nc(C(=O)NC(c3ccccc3)c3ccccc3)nc2n1` gave ARNT TACC3 PPI inactive, AI-2 QS modul inactive, Rce1 inhib inactive, CAL PDZ FP-1 inactive and CAL PDZ FP-2 inactive.
COc1ccc(NC(=O)c2sc3ncn(CC(=O)N4CCCCC4)c(=O)c3c2C)cc1OC was read as ARNT TACC3 PPI inactive, AI-2 QS modul inactive, Rce1 inhib inactive, CAL PDZ FP-1 inactive and CAL PDZ FP-2 inactive.
C/C=C/c1ccc([C@H]2[C@@H](CO)N(Cc3ccccn3)[C@H]2CNC(C)=O)cc1 was read as ARNT TACC3 PPI 30 and ARNT Alpha ctr-1 inactive.
CC1CCN(S(=O)(=O)c2ccc(C(=O)Nc3nnc(C4=COCCO4)o3)cc2)CC1 was read as ARNT TACC3 PPI 62.0, AI-2 QS modul inactive, Rce1 inhib inactive, CAL PDZ FP-2 inactive, ARNT Alpha ctr-1 inactive and ARNT Alpha ctr-2 inactive.
c1ccc(-c2noc(-c3ccco3)n2)nc1 was read as AI-2 QS modul inactive, Rce1 inhib inactive, CAL PDZ FP-1 inactive and CAL PDZ FP-2 inactive.
`Cc1nnc(SC(C)C(=O)NC2CCCCC2C)n1N` (centres undefined) gave ARNT TACC3 PPI inactive, AI-2 QS modul inactive, Rce1 inhib inactive, CAL PDZ FP-1 inactive and CAL PDZ FP-2 inactive.
Screening O=C(Oc1ccc[nH]c1=O)c1cccc(Cl)c1 returned ARNT TACC3 PPI inactive, AI-2 QS modul inactive, Rce1 inhib inactive and CAL PDZ FP-2 inactive.
CN1CCN(C(c2ccccn2)c2cc(Cl)c3cccnc3c2O)CC1 (centres undefined) was read as ARNT TACC3 PPI 52, AI-2 QS modul inactive, Rce1 inhib inactive, CAL PDZ FP-1 inactive, CAL PDZ FP-2 inactive and ARNT Alpha ctr-1 21µM.
`Cc1cccc(CSc2cccc3cccnc23)c1` gave ARNT TACC3 PPI 62, AI-2 QS modul inactive, Rce1 inhib inactive, CAL PDZ FP-1 inactive, CAL PDZ FP-2 inactive and ARNT Alpha ctr-1 13µM.
O=C(NC(Cc1ccccc1)C(=O)O)c1ccccc1 (centres undefined) was read as ARNT TACC3 PPI inactive, AI-2 QS modul inactive, Rce1 inhib inactive, CAL PDZ FP-1 inactive and CAL PDZ FP-2 inactive.
`C[C@@H]1CN([C@H](C)CO)C(=O)c2cc(NC(=O)Nc3ccc(C(F)(F)F)cc3)ccc2O[C@@H](C)CCCCO[C@H]1CN(C)Cc1ccc2c(c1)OCO2` gave ARNT TACC3 PPI 68 and ARNT Alpha ctr-1 53µM.
